Active and inactive are the calls of the source. No cut-off for these calls is given here.
Experiments:
[1] = test system: MDA-MB-435; experiment: Cell cycle arrest in human MDA-MB-435 cells assessed as accumulation at sub-G1 phase at 0.25 to 1 uM by propidium iodide staining-based flow cytometry; assay type: functional; details: TDE = time-dependent effect, in the assay text read “G2/M phase” for “sub-G1 phase”
Procedure, shortened: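 PI-stained DNA content of treated MDA-MB-435 cells read by flow cytometry. Sub-G1 population taken as apoptotic cellular fragments; three independent experiments.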

[2] = test system: MDA-MB-435; experiment: Induction of DNA damage in human MDA-MB-435 cells assessed as phosphorylation of H2AX at Ser139 at 0.5 uM after 12 hrs by Western blotting analysis; assay type: functional, cell-based
Procedure, shortened: (§1)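 Treated MDA-MB-435 cells lysed in ice-cold Tris-HCl pH 7.4 buffer with Triton, phosphatase and protease inhibitors. Lysates clarified, boiled in SDS loading buffer, run on 8-12% SDS-PAGE and blotted. Membranes blocked in 5% skim milk, probed with primary antibodies, then peroxidase secondaries with ECL detection. β-actin as loading control.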

[3] = test system: MDA-MB-435; experiment: Cell cycle arrest in human MDA-MB-435 cells assessed as accumulation at G2/M phase at 0.5 uM after 24 hrs by propidium iodide staining-based flow cytometry (reference value: 14.05%); assay type: functional
[4] = test system: MDA-MB-435; experiment: Cell cycle arrest in human MDA-MB-435 cells assessed as accumulation at G1 phase at 0.25 uM after 24 hrs by propidium iodide staining-based flow cytometry (reference value: 28.06%); assay type: functional
[5] = test system: MDA-MB-435; experiment: Induction of apoptosis in human MDA-MB-435 cells assessed as dead cells at 1 uM after 24 hrs by annexin-V FITC/propidium iodide staining-based flow cytometry (reference value: 0.61 +/- 0.24%); assay type: functional
[6] = test system: MDA-MB-435; experiment: Induction of apoptosis in human MDA-MB-435 cells assessed as downregulation of Bcl-2 protein expression at 0.25 to 1 uM after 12 hrs by Western blotting analysis; assay type: functional, cell-based; procedure, shortened: as §1
[7] = test system: MDA-MB-435; experiment: Cell cycle arrest in human MDA-MB-435 cells assessed as increase in cyclin B1 expression at 0.25 to 1 uM after 12 to 24 hrs by Western blotting analysis; assay type: functional, cell-based; procedure, shortened: as §1
[8] = test system: MDA-MB-435; experiment: Induction of apoptosis in human MDA-MB-435 cells assessed as decrease in procaspase 3 expression after 12 to 24 hrs by Western blotting analysis; assay type: functional, cell-based; procedure, shortened: as §1
[9] = test system: MDA-MB-435; experiment: Induction of apoptosis in human MDA-MB-435 cells assessed as morphological changes at 0.25 to 1 uM by DAPI staining-based fluorescence microscopy; assay type: functional, cell-based
Procedure, shortened: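 Treated MDA-MB-435 cells washed in ice-cold PBS, fixed 20 min in 4% paraformaldehyde, stained 30 min at 37 °C with DAPI (50 µg/mL) containing 100 µg/mL RNase A. After PBS washes, examined by fluorescence microscopy (excitation 340 nm, emission 488 nm).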

[10] = test system: MDA-MB-435; experiment: Cell cycle arrest in human MDA-MB-435 cells assessed as accumulation at G2/M phase at 1 uM after 24 hrs by propidium iodide staining-based flow cytometry (reference value: 14.05%); assay type: functional
[11] = test system: MDA-MB-435; experiment: Cell cycle arrest in human MDA-MB-435 cells assessed as accumulation at S phase at 0.25 uM after 24 hrs by propidium iodide staining-based flow cytometry (reference value: 57.11%); assay type: functional
[12] = test system: MDA-MB-435; experiment: Induction of apoptosis in human MDA-MB-435 cells at 0.25 to 1 uM after 24 hrs by annexin-V FITC/propidium iodide staining-based flow cytometry in presence of N-acetylcysteine; assay type: functional, cell-based
[13] = species on record: Bos taurus; experiment: Inhibition of calf thymus DNA topoisomerase 1-mediated relaxation of supercoiled pBR322 DNA at 100 uM after 30 mins by Agarose gel electrophoresis
Procedure, shortened: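 Relaxation assay with 0.5 µg supercoiled pBR322 and 1 unit calf thymus Topo I, 20 µL. Buffer: 10 mM Tris–HCl pH 7.9, 150 mM NaCl, 0.1% BSA, 1 mM spermidine, 5% glycerol. Incubated 37 °C for 30 min; stopped with sarcosyl stop solution. 1% agarose gel, 5 V/cm, 2 h, TAE; ethidium bromide stain (0.5 µg/mL), UV. DMSO stocks. At least duplicate.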

[14] = test system: MDA-MB-435; experiment: Induction of human apoptosis in MDA-MB-435 cells assessed as upregulation of Bak protein expression at 0.25 to 1 uM after 12 hrs by Western blotting analysis; assay type: functional, cell-based; procedure, shortened: as §1
[15] = test system: MDA-MB-435; experiment: Induction of apoptosis in human MDA-MB-435 cells assessed as early apoptotic cells at 2 uM after 24 hrs by annexin-V FITC/propidium iodide staining-based flow cytometry (reference value: 0.61 +/- 0.24%); assay type: functional
Procedure, shortened: (§2)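 MDA-MB-435 cells treated 24 h, stained with annexin V-FITC/PI per kit instructions, analysed by flow cytometry. Quadrant statistics: lower right taken as apoptotic, upper right as necrotic or post-apoptotic necrotic. Representative of three similar experiments.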

[16] = test system: MDA-MB-435; experiment: Induction of apoptosis in human MDA-MB-435 cells assessed as late apoptotic cells at 2 uM after 24 hrs by annexin-V FITC/propidium iodide staining-based flow cytometry (reference value: 0.34 +/- 0.08%); assay type: functional; procedure, shortened: as §2
[17] = test system: Calf thymus DNA; experiment: Induction of DNA intercalation activity of calf thymus DNA topoisomerase 1 assessed as unwinding of pBR322 DNA up to 100 uM after 30 mins by Agarose gel electrophoresis; assay type: nucleic-acid assay; details: Bos taurus
Procedure, shortened: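 Relaxed pBR322 made by treating supercoiled plasmid with excess Topo I (10 units), then proteinase K digestion at 37 °C, phenol-chloroform extraction and ethanol precipitation. Incubated with compound 30 min at 37 °C, run on 1% agarose gel at 5 V/cm for 2 h in TAE, stained with 0.5 µg/mL ethidium bromide, viewed under UV.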

[18] = test system: MDA-MB-435; experiment: Induction of apoptosis in human MDA-MB-435 cells assessed as upregulation of Bax protein expression at 0.25 to 1 uM after 12 hrs by Western blotting analysis; assay type: functional, cell-based; procedure, shortened: as §1
[19] = target: DNA topoisomerase 2-alpha (Homo sapiens) (UniProt P11388); experiment: Inhibition of recombinant human DNA topoisomerase 2-alpha-mediated relaxation of supercoiled pBR322 DNA at 10 to 100 uM after 30 mins by Agarose gel electrophoresis
DNA topoisomerase 2-alpha (Homo sapiens), sequence (P11388 whole entry): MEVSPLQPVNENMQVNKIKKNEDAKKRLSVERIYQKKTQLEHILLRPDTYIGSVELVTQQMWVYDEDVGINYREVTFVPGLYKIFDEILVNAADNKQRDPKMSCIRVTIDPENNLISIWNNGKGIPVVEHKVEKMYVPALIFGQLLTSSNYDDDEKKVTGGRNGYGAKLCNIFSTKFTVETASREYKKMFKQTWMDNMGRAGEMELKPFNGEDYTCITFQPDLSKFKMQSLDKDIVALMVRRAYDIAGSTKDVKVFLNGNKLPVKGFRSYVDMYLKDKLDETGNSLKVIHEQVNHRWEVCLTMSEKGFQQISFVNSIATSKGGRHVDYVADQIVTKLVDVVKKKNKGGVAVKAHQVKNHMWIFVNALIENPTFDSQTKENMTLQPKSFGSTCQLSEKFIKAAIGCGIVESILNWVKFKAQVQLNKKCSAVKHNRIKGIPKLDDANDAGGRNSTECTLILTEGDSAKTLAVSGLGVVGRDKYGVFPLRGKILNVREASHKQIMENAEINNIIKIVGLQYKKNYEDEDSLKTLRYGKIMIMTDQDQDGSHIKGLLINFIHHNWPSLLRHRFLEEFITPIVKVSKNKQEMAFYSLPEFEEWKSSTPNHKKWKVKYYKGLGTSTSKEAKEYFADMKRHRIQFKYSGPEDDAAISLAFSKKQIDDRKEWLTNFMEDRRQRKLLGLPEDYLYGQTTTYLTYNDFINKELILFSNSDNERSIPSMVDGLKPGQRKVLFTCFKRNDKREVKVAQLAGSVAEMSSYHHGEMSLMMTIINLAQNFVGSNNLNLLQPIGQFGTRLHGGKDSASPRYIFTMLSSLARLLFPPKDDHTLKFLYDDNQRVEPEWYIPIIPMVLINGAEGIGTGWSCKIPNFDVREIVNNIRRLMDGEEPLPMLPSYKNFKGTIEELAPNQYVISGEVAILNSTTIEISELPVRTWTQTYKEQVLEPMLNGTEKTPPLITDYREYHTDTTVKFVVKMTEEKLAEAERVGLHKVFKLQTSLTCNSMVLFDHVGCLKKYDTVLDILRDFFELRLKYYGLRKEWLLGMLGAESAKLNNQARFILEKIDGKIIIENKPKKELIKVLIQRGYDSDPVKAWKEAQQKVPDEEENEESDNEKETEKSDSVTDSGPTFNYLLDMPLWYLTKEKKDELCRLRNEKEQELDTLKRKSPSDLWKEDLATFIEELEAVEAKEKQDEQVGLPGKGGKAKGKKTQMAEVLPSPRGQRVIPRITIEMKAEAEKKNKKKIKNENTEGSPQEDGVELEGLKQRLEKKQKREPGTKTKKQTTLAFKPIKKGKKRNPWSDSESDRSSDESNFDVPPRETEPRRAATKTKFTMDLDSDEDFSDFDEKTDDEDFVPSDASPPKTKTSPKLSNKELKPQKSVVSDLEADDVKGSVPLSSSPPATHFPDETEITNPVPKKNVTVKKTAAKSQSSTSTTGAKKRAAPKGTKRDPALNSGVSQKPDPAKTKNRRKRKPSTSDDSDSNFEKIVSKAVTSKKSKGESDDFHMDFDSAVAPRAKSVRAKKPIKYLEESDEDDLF
Procedure, shortened: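 Relaxation assay with 0.5 µg supercoiled pBR322 and 1 unit recombinant human Topo IIα, 20 µL. Incubated 30 min at 30 °C; stopped with 7 mM EDTA. 1% agarose gel, 5 V/cm, 2 h, TAE; ethidium bromide stain, UV. DMSO stocks. At least duplicate.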

[20] = test system: A549; experiment: Cytotoxicity against human A549 cells assessed as growth inhibition after 72 hrs by MTT assay; assay type: functional, cell-based
Procedure, shortened: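 MTT assay: cells treated in triplicate with a range of concentrations for 72 h at 37 °C, 5% CO2. Medium replaced, MTT (5 mg/mL) added for 4 h, then SDS/isobutanol/HCl solubiliser overnight. Absorbance read at 590 nm. Inhibition calculated against control and blank wells; IC50 is concentration giving 50% growth inhibition; three independent experiments.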

[21] = test system: MDA-MB-435; experiment: Cell cycle arrest in human MDA-MB-435 cells assessed as accumulation at sub-G1 phase at 0.25 uM after 24 hrs by propidium iodide staining-based flow cytometry (reference value: 0.79%); assay type: functional

With Oc1ccc(-c2ccc(-c3ccc(O)c(O)c3)cc2)cc1 the Activity [1] was “tde”, the Activity [2] was “inactive” and the Activity [3] was 38.41%. For the same compound, the Activity [4] was 34.91%, the Activity [5] was 1.03% and the Activity [6] was “Active”. For the same compound, the Activity [7] was “Active”, the Activity [8] was “Dose-dependent effect” and the Activity [9] was “Active”. The Activity [10] was 54.51%, the Activity [11] was 47.81% and the Activity [12] was “Active”. The inhibition [13] was “Active”, the Activity [14] was “Active” and the Activity [15] was 12.87%. For the same compound, the Activity [16] was 14.35%, the Activity [17] was “inactive” and the Activity [18] was “Active”. For the same compound, the inhibition [19] was “Active”, the “growth inhibition (GI)” value [20] was “Active” and the Activity [21] was 1.04%.
